These results are taken from ChEMBL document CHEMBL2057098, “Novel 1,2,4-triazolo[1,5-a]pyridines and their fused ring systems attenuate oxidative stress and prolong lifespan of Caenorhabiditis elegans” (2012).

Activity calls are given as the source filed them. The rule behind the calls is not given here.

Experiment [1] concerns Caenorhabditis elegans. The experiment in a line: Antioxidant activity against parquat-induced oxidative stress in wild type Caenorhabditis elegans Bristol N2 assessed as increase in survival time at 500 nM (reference value: 17.64 +/- 0.19 days). In kind it is functional.
Experiment [2] relates to Caenorhabditis elegans. The experiment in a line: Antioxidant activity against parquat-induced oxidative stress in wild type Caenorhabditis elegans Bristol N2 assessed as increase in survival time at 500 nM to 1 uM. In kind it is functional, organism-based. Put shortly: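 Age-synchronised 7-day-old adult N2 worms were placed overnight on agar plates with 40 μM FUDR and paraquat, with or without compound (50 nM, 500 nM, 1 μM), at 20 °C. Viability was scored over 20 h, with 30 worms per trial in three independent experiments. Survival was plotted as Kaplan–Meier curves.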

For experiment [3], the system named is Caenorhabditis elegans. The experiment in a line: Antioxidant activity against parquat-induced oxidative stress in wild type Caenorhabditis elegans Bristol N2 assessed as increase in survival time. In kind it is functional, organism-based. The essentials: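 Seven-day-old synchronised N2 adults, 30 worms per trial at 20 °C. Worms were placed overnight on agar containing paraquat and 40 μM FUDR, with or without test compound. Viability was scored over a 20 h period. Three independent experiments.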

In experiment [4] the test system is Caenorhabditis elegans. The experiment in a line: Antioxidant activity against heat-induced oxidative stress in wild type Caenorhabditis elegans Bristol N2 assessed as increase in survival time at 500 nM […] relative to control. In kind it is functional.
Experiment [5] relates to Caenorhabditis elegans. The experiment in a line: Antioxidant activity against heat-induced oxidative stress in wild type Caenorhabditis elegans Bristol N2 assessed as increase in survival time at 50 nM […] relative to control. In kind it is functional.
The subject of experiment [6] is Caenorhabditis elegans. The experiment in a line: Antioxidant activity in wild type Caenorhabditis elegans Bristol N2 assessed as decrease in oxidative stress-induced carboxymethyllysine formation by ELISA. In kind it is functional, organism-based. The essentials:
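Protein extracts came from N2 worms treated for 7 days with or without compound, with 40 μM FUDR; protein was quantified. CML was measured by competitive ELISA on streptavidin-coated plates using biotinylated glucose-glycated BSA and an HRP-labelled mouse monoclonal anti-CML antibody.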
On the technique in general: In an ELISA, binding on a coated surface is turned into a signal by an enzyme label.

The test system of experiment [7] is Caenorhabditis elegans. The experiment in a line: Antioxidant activity against heat-induced oxidative stress in wild type Caenorhabditis elegans Bristol N2 assessed as increase in survival time measured for 16 hrs at 37 degC relative to control. In kind it is functional, organism-based.
Experiment [8] relates to Caenorhabditis elegans. Briefly: Antioxidant activity against parquat-induced oxidative stress in wild type Caenorhabditis elegans Bristol N2 assessed as increase in survival time at 50 nM (reference value: 17.64 +/- 0.19 days). In kind it is functional.
Experiment [9] concerns Caenorhabditis elegans. The experiment in a line: Antioxidant activity against lipid peroxidation in wild type Caenorhabditis elegans Bristol N2 assessed as decrease of malondialdehyde level. In kind it is functional, organism-based. The essentials: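 N2 worms were kept 7 days on plates with 40 μM FUDR, with or without compound. They were washed by sucrose flotation, homogenised in Tris-HCl pH 7.9 buffer with protease inhibitors, and centrifuged. The lysate was treated with 8.1% SDS for 10 min at room temperature, then boiled 60 min with 20% acetic acid and 0.6% thiobarbituric acid, with 0.01% BHT present. A butanol:pyridine (15:1) extract was read at 532 nm against a tetramethoxypropane standard. MDA was expressed as nmol/g protein.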

For experiment [10], the system named is Caenorhabditis elegans. Briefly: Antioxidant activity against parquat-induced oxidative stress in wild type Caenorhabditis elegans Bristol N2 assessed as increase in survival time at 1 uM (reference value: 17.64 +/- 0.19 days). In kind it is functional.
For experiment [11], the system named is Caenorhabditis elegans. The experiment in a line: Antioxidant activity against heat-induced oxidative stress in wild type Caenorhabditis elegans Bristol N2 assessed as increase in survival time at 1 uM […] relative to control. In kind it is functional.

Turning to `CCSc1nn2c(=O)c(/C=N/O)c(Cl)c(C#N)c2n1-c1ccccc1`, the outcome in experiment [1] and in experiment [2] was inactive.

On to `CCOC(=O)c1cc2c(=O)n3nc(SCC)n(-c4ccccc4)c3c(C#N)c2[nH]1`, for which the outcome in experiment [1] and in [2] was inactive.

Consider `CCSc1nn2c(=O)c(C#N)c(N)c(C#N)c2n1-c1ccccc1`, for which the Activity entry in [3], in experiment [6], in experiment [7] and in [9] was “Dose-dependent effect” each time. For the same molecule, the “fold change (FC)” value in experiment [4] came out at 2; in experiment [5] it was 1.8; in experiment [11], 2.5. Moreover, the Time came to 19.76 days in [1], 18 days in experiment [8] and 21 days in [10].

With `CCSc1nn2c(=O)c(/C=N/O)c(NCC(C)C)c(C#N)c2n1-c1ccccc1`, the result in experiment [1] and in [2] was inactive.
